Source: PubChem (Sanford-Burnham Center for Chemical Genomics)
A selection: hits, their analogues and other compounds. The true share with any hit is near 4.1%.
XBP1 UPR activ – activators of adaptive XBP1 UPR arm, primary screen, cell-based, CHO-XBP1 luciferase reporter, luminescence, uHTS; 330,000 tested, 0.33% active; AID 463104, 2010; IRE1-XBP1 UPR activation; percent of tunicamycin response, DMSO as zero; activation, % at 20 µM;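 active = versus positive control, 20 µM dose yields 30% or more activation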;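 also: 100% = tunicamycin at 10 µg/mL and 0% = DMSO only wells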
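Assay system: IRE1-XBP1 luciferase reporter CHO line. Input: 1000 cells/well. Buffer or medium: F12 with 10% serum. Doses: 20 µM, 1% DMSO. Times: overnight seeding at 37 °C, 6 h compound treatment at 37 °C. Technique: Steady-Glo luciferase glow luminescence, 10 min after reagent addition.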
CHOP UPR activ – activators of apoptotic CHOP UPR arm, primary screen, cell-based, CHO-CHOP luciferase reporter, luminescence, uHTS; UPR activation; percent of tunicamycin response over DMSO baseline; activation, % at 10 µM; 330,000 tested, 0.34% active; AID 449763, 2010;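 active = at 10 µM dose, activation of 40% or more, normalized to positive control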;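 also: 100% = tunicamycin at 10 µg/mL and 0% = DMSO alone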
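Dosing – one dose, 10 µM in 0.5% DMSO · System – CHO-CHOP cells, stable luciferase reporter of PERK-eIF2a-CHOP signalling · Input – 500 cells/well · Control set – tunicamycin 10 µg/mL final as positive, DMSO-only wells as negative · Timing – 6 h compound treatment, 37 °C · Measure – % activation vs tunicamycin · Technique – luminescence read with Steady-Glo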
Mdm2 MdmX PPI – inhibitors of human Mdm2-MdmX association, primary screen, cell-based, luminescence, split luciferase, SaOS-2, uHTS; Protein Mdm4 (Homo sapiens) + E3 ubiquitin-protein ligase Mdm2 (Homo sapiens), …; SaOS-2 split-luciferase Mdm2/MdmX complementation; inhibition, % at 8 µM; 330,000 tested, 3% active; AID 485346, 2010;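 active = inhibition of at least 50% at 8 µM in the primary screen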
Target sequence (O15151 whole entry, looked up): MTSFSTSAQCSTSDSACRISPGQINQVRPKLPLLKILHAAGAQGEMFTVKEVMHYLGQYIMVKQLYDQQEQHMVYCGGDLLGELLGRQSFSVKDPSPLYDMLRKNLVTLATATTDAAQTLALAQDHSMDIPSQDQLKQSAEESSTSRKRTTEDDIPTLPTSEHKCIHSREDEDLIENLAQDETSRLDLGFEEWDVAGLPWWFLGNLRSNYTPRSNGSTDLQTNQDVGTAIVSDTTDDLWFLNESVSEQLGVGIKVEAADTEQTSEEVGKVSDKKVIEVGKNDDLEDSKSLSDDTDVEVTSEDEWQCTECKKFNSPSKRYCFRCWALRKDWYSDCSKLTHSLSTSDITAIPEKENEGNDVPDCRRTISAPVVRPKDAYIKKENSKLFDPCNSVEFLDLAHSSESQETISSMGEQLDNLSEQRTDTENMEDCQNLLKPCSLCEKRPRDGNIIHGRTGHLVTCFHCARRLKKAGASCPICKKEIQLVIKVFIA
Target sequence (Q00987 whole entry, looked up): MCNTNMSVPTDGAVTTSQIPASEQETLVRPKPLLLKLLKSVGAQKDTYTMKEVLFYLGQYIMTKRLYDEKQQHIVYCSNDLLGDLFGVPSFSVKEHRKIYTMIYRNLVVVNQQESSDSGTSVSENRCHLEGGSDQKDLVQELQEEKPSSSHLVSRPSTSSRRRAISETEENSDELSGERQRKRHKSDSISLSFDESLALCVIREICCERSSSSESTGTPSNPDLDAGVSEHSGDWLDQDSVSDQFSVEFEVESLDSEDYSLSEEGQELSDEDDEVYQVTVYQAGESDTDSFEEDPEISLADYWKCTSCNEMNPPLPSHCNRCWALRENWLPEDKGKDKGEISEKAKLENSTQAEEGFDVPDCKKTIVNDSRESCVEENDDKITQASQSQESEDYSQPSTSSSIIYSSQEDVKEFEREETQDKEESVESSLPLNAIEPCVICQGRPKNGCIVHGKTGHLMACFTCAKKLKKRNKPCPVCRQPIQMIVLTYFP
UBC13 inh – UBC13 polyubiquitin chain formation inhibitors, primary screen, biochemical, TR-FRET, uHTS. Ubiquitin-conjugating enzyme E2 N (Homo sapiens), P61088. inhibition, % at 20 µM. 330,000 tested, 0.47% active. AID 485273, 2010; in the data active = inhibition above about 45%, passing the limit was not always enough
Apaf1 inhib – inhibitors of human Apaf-1 apoptosome, primary screen, biochemical, DEVD-Rh110 fluorescence, uHTS; inhibition, % at 20 µM; 330,000 tested, 0.71% active; reconstituted apoptosome caspase-3 activity; active = inhibition of at least 40% at 20 µM;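 also: plate controls were DMSO wells for no effect and DEVD-CHO caspase inhibitor wells for full effect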
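Material: biochemical Apaf-1 apoptosome reconstitution. Medium: Hepes buffer, pH 7.5. Also added: cytochrome c activation, bis-DEVD rhodamine 110 substrate. Timing: 30 min compound preincubation, 50 min activation, room temperature. Measured by: rhodamine 110 fluorescence at Ex 480/Em 540 nm.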
Apaf-1 inh conf – Apaf-1 inhibitors, single-dose retest, confirmation, biochemical, fluorescence, DEVD-Rh110, 20 µM | inhibition, % at 20 µM | shares compounds with Apaf1 inhib | reconstituted apoptosome, caspase-3 DEVD-Rh110 fluorescence | 1,800 tested, 25% active;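 active = mean inhibition of at least 40% at 20 µM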;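 also: plate controls were DMSO wells for no effect and DEVD-CHO caspase inhibitor control wells for full effect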
Rh110 interf inh – Rh110 fluorescence interference by putative Apaf-1 inhibitors, confirmation, artefact control for Apaf-1 inhibitor project, biochemical, 20 µM; shares compounds with Apaf1 inhib; quenched caspase reaction; activation (fluorescence interference), % at 20 µM; 1,800 tested, under 10 active;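 active = signal rise of 40% or more at 20 µM, treated as a fluorescence artifact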
Fluor interf inh – fluorescence interference of Apaf-1 inhibitor hits, dose response, artefact control for Apaf-1 inhibitor project; AID 588538, 2011; shares compounds with Apaf1 inhib; IC50, µM; 460 tested, under 10 active; fluorescence interference counterscreen, Apaf-1 assay format; call rule not given here
Numbers without * were called inactive; x = not tested or not shown.

SMILES | XBP1 UPR activ | CHOP UPR activ | Mdm2 MdmX PPI | UBC13 inh | Apaf1 inhib | Apaf-1 inh conf | Rh110 interf inh | Fluor interf inh
CN(C)Cc1ccccc1Sc1ccc2c(c1)CCCC2 | -4.0 | -1.4 | 20.4 | 14.5 | 11.5 | x | x | x
Cn1c(CN2CCCC2)nc2cc(NC(=O)COc3ccccc3)ccc21 | -0.3 | 4.4 | -44.9 | 2.0 | 53.4* | 20.0 | 3.1 | x
Cc1nn(CCc2nn[nH]n2)c2nc(-c3ccc(C4CCCCC4)cc3)cc(C(F)(F)F)c12 | 7.1 | 2.7 | 37.0 | -19.5 | 59.7* | 31.6 | 13.1 | x
O=C(Nc1ccccn1)c1ccc2ccccc2c1O | -1.6 | 1.4 | -50.2 | -1.0 | 45.2* | 4.8 | 6.7 | x
CCN(CC(=O)Nc1c(F)cccc1F)C(=O)Cc1ccsc1 | -0.5 | -0.7 | -2.9 | 33.4 | 52.3* | 41.5* | 8.7 | >100
CC(=O)N1CCOc2ccc(S(=O)(=O)N(C)c3ccc(C)cc3)cc21 | -4.8 | -0.9 | -3.3 | -4.4 | 40.5* | 10.8 | -0.1 | x
COc1ccc(-n2nc(C(=O)NCC(=O)NCCc3ccc(OC)c(OC)c3)c3ccccc3c2=O)cc1Cl | -1.1 | 0.0 | 19.6 | -4.8 | 20.1 | x | x | x
O=C(Nc1ccc(F)c(Cl)c1)c1cncs1 | -5.7 | -0.2 | 15.8 | 3.2 | 1.4 | x | x | x
O=[N+]([O-])c1cc2c(cc1/C=N/NS(=O)(=O)c1ccc(Br)cc1)OCO2 | 2.7 | -1.1 | 2.3 | -12.7 | 24.5 | x | x | x
CC(C(=O)NC(=O)NC1CCCCC1)N(C)CC(=O)Nc1ccc(F)c(F)c1F (stereo unspecified) | -2.7 | -0.9 | 12.1 | -3.5 | 46.2* | 13.5 | 6.9 | x
COc1ccc(CN2CC(C(=O)NCc3cccc(OC)c3)CC2=O)cc1 (stereo unspecified) | -1.7 | -2.3 | 13.8 | 4.8 | 66.7* | 10.7 | 3.9 | x
O=C(NC(=S)N(CCO)Cc1ccccc1)c1ccc(F)cc1Cl | 2.9 | 1.0 | -5.6 | 12.4 | -0.2 | x | x | x
O=C(NCc1ccco1)c1ccc(CS(=O)Cc2ccc(Cl)cc2)o1 (stereo unspecified) | -6.1 | 1.8 | 32.0 | -0.5 | -9.6 | x | x | x
CCN(CC(=O)Nc1ccc2c(c1)OCCO2)S(=O)(=O)c1ccc(F)cc1 | -5.3 | 0.4 | 5.7 | 5.4 | -1.8 | x | x | x
CN(C)c1cc(N/N=C\c2ccccc2)nc(N(C)C)n1 | -3.3 | -1.3 | 47.2 | -28.6 | 94.8* | 88.6* | 6.5 | >100
COC(=O)CCC(=O)OC1(C)C(=O)C=C2C=C(C3CC3)N(C3CC3)C=C2C1=O (stereo unspecified) | 1.0 | 2.9 | 6.8 | -38.0 | 53.6* | 37.1 | -1.9 | x
CCOC(=O)c1cc(-c2ccc(C#N)cc2)nc2c1c(C)nn2CCC#N | 1.2 | -0.8 | 11.6 | 22.5 | 7.7 | x | x | x
COCCN1C=C2C(=O)C(C)(OC(=O)CCC(=O)OC)C(=O)C(Br)=C2C=C1c1ccc(OC)cc1 (stereo unspecified) | 1.1 | 2.0 | -33.4 | -88.5 | 77.1* | 84.1* | 7.3 | x
O=C(N/N=C\C=C\c1ccc([N+](=O)[O-])o1)c1cccs1 | -1.0 | 1.3 | -14.9 | -24.8 | 49.0* | 8.0 | 6.5 | x
Cc1cc(C)c2sc(N(CCN(C)C)C(=O)CCS(=O)(=O)c3ccccc3)nc2c1 | -0.9 | 4.3 | -21.0 | -1.3 | 52.5* | 7.5 | 6.8 | x
Cc1ccc(C(=O)NC(=C(Cl)Cl)S(=O)(=O)c2ccc(C)cc2)cc1 | -2.0 | 1.1 | 27.2 | 4.5 | 14.1 | x | x | x
COc1cccc(Cn2c(N)c(C#N)c3nc4ccccc4nc32)c1OC | 6.1 | -0.2 | 3.3 | -5.7 | 92.2* | 11.4 | 7.9 | x
C=CCn1c(=NC(=O)c2cccs2)sc2cccc(OC)c21 | 3.8 | 5.0 | -10.2 | 29.2 | 7.4 | x | x | x
